*1 amine or outer side, *2 acyl side, *3 side chain or, on linkers, in order; H or OH if unused. Where a SMILES comes first, the peptide text is derived from it. [ ]: non-standard residue; d: D form. The star is where a group is joined. Phe(ψ(S)CH(OH)CH2N)Pro = O=C([C@@H]1CCCN1C[C@H](O)[C@H](Cc1ccccc1)N[*:1])[*:2]; Ahppa(3S,4S) = O=C(C[C@H](O)[C@H](Cc1ccccc1)N[*:1])[*:2]; X1 = CC(C)C[C@H](N[*:1])[C@@H](O)CN1CCC[C@H]1C(=O)[*:2]; X2 = O=C([C@@H]1CCCN1C[C@H](Cc1ccccc1)N[*:1])[*:2]; Sta = CC(C)C[C@H](N)[C@@H](O)CC(=O)O; Boc = CC(C)(C)OC(=O)*
Biological target: T1, Human immunodeficiency virus type 1 protease (Human immunodeficiency virus 1, UniProt Q72874)
Assay: Inhibitory activity against HIV Protease was measured at pH 6.4 and 37 degrees C
Outline: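 Recombinant HIV protease expressed in E. coli; substrate Ac-Thr-Ile-Met-Gln-Arg-NH2 varied 0.5–10 mM. Inhibitor added in DMSO (final 1–3%), preincubated with enzyme 10 min before substrate started the reaction. Initial rates by HPLC and fluorometric assays. Ki from fitting initial velocities to the competitive inhibition equation; each is the average of three or more independent determinations.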

Going from `CC[C@H](C)[C@H](NC(=O)C[C@H](O)[C@H](Cc1ccccc1)NC(=O)[C@H](CC(N)=O)NC(=O)[C@H](CC(C)C)NC(=O)[C@H](CO)NC(C)=O)C(=O)N[C@H](C(=O)OC)C(C)C` (Ac-SLN[Ahppa(3S,4S)]IV-OMe) to `CC[C@H](C)[C@H](NC(=O)[C@@H]1CCCN1C[C@H](O)[C@H](CC(C)C)NC(=O)[C@H](CC(N)=O)NC(=O)[C@H](CC(C)C)NC(=O)[C@H](CO)NC(C)=O)C(=O)N[C@H](C(=O)OC)C(C)C` (Ac-SLN[X1]IV-OMe), the Ki falls from 8000 nM to 118 nM (68-fold). The second binds more tightly here.

First: CC[C@H](C)[C@H](NC(=O)[C@@H]1CCCN1C[C@H](O)[C@H](CC(C)C)NC(=O)[C@H](CC(N)=O)NC(=O)[C@H](CC(C)C)NC(=O)[C@H](CO)NC(C)=O)C(=O)OC (Ac-SLN[X1]I-OMe)
Second: CC[C@H](C)[C@H](NC(=O)[C@@H]1CCCN1C[C@H](O)[C@H](CC(C)C)NC(=O)[C@H](CC(N)=O)NC(=O)[C@H](CC(C)C)NC(C)=O)C(=O)OC
The Ki of the first is lower: 980 nM for the first, over 10000 nM for the second. The first binds more tightly here.

Biological target: T1, Human immunodeficiency virus type 1 protease
Assay: Inhibition of HIV protease at pH 6.4, 37 degree C

`CC[C@H](C)[C@H](NC(=O)[C@@H]1CCCN1C[C@H](O)[C@H](CC(C)C)NC(=O)[C@H](CC(N)=O)NC(=O)[C@H](CC(C)C)NC(C)=O)C(=O)N[C@H](C(=O)OC)C(C)C` (Ac-LN[X1]IV-OMe) and `CC[C@@H](C)[C@H](NC(=O)[C@@H]1CCCN1C[C@@H](O)[C@H](Cc1ccccc1)NC(=O)[C@H](CC(N)=O)NC(=O)[C@H](CC(C)C)NC(C)=O)C(=O)N[C@H](C(=O)OC)C(C)C` are the same in Ki: 21 nM for the first, 21 nM for the second.

First: CC[C@H](C)[C@H](NC(=O)[C@@H]1CCCN1C[C@H](O)[C@H](Cc1ccccc1)NC(=O)[C@H](CC(N)=O)NC(=O)[C@H](CC(C)C)NC(=O)[C@H](CO)NC(C)=O)C(=O)OC (Ac-SLN[Phe(ψ(S)CH(OH)CH2N)Pro]I-OMe)
Second: CC[C@H](C)[C@H](NC(=O)[C@@H]1CCCN1C[C@H](O)[C@H](Cc1ccccc1)NC(=O)[C@H](CC(N)=O)NC(=O)[C@H](CC(C)C)NC(=O)[C@H](CO)NC(C)=O)C(=O)N[C@H](C(=O)OC)C(C)C (Ac-SLN[Phe(ψ(S)CH(OH)CH2N)Pro]IV-OMe)
The Ki of the first is 640-fold higher: 420 nM for the first, 0.66 nM for the second. The second binds more tightly here.

Compared with `COC(=O)[C@@H](NC(=O)[C@@H](NC(=O)C[C@H](O)[C@H](Cc1ccccc1)NC(=O)[C@H](CC(N)=O)NC(=O)[C@H](CCC(N)=O)NC(=O)[C@H](CO)NC(C)=O)C(C)C)C(C)C` (Ac-SQN[Ahppa(3S,4S)]VV-OMe), `CC[C@H](C)[C@H](NC(=O)C[C@H](O)[C@H](Cc1ccccc1)NC(=O)[C@H](CC(N)=O)NC(=O)[C@H](CC(C)C)NC(=O)[C@H](CO)NC(=O)OC(C)(C)C)C(=O)N[C@H](C(=O)OC)C(C)C` (Boc-SLN[Ahppa(3S,4S)]IV-OMe) is 15-fold lower in Ki: 39000 nM for the first, 2640 nM for the second. The second binds more tightly here.

Going from `CC[C@H](C)[C@H](NC(=O)C[C@H](O)[C@H](CC(C)C)NC(=O)[C@H](CC(N)=O)NC(=O)[C@H](CC(C)C)NC(=O)[C@H](CO)NC(C)=O)C(=O)N[C@H](C(=O)OC)C(C)C` (Ac-SLN[Sta]IV-OMe) to `CC(=O)N[C@@H](CO)C(=O)N[C@@H](CCC(N)=O)C(=O)N[C@@H](CC(N)=O)C(=O)N[C@@H](Cc1ccccc1)CN1CCC[C@H]1C(=O)N[C@H](C(=O)N[C@H](C(N)=O)C(C)C)C(C)C` (Ac-SQN[X2]VV-NH2), the Ki rises from 1060 nM to 13000 nM (12-fold).

Compared with `COC(=O)[C@@H](NC(=O)[C@@H](NC(=O)CNC[C@H](O)[C@H](Cc1ccccc1)NC(=O)[C@H](C)NC(=O)[C@H](C)N)C(C)C)C(C)C`, `CC[C@H](C)[C@H](NC(=O)[C@H](Cc1ccccc1)NC[C@H](O)[C@H](Cc1ccccc1)NC(=O)OC(C)(C)C)C(=O)N[C@@H](Cc1ccccc1)C(=O)OC` is 30-fold lower in Ki: 18 nM for the first, 0.6 nM for the second.

Reference: ChEMBL document CHEMBL1124753, “Hydroxyethylamine analogues of the p17/p24 substrate cleavage site are tight-binding inhibitors of HIV protease” (J Med Chem, 1990)
